{"source": "ChEMBL document CHEMBL1133108", "about": "“Neurosteroid analogues. 8. Structure-activity studies of N-acylated 17a-aza-D-homosteroid analogues of the anesthetic steroids (3alpha, 5alpha)- and (3alpha,5beta)-3-hydroxypregnan-20-one” (J Med Chem, 2000)", "key": {"[1]": {"target": "T1, GABA-A receptor; alpha-1/beta-2/gamma-2 (Rattus norvegicus) (UniProt P18508+P62813+P63138)", "experiment": "Electrophysiological effect on rat alpha-1-beta-2-gamma-2 GABA-A receptor subunits expressed in xenopus laevis oocytes at 10 uM in the absence of GABA", "format": "functional, cell-based", "conditions": "Oocyte", "method_in_brief": "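Rat α1β2γ2 GABAA receptors are expressed in Xenopus oocytes. Steroid at 10 μM is applied alone, without GABA, and the directly gated current is measured. The value is the ratio of steroid-only current to the 2 μM GABA control current. N = 3–6 (12 for one reference steroid), mean ± SEM.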"}, "[2]": {"target": "T1, GABA-A receptor; alpha-1/beta-2/gamma-2 (Rattus norvegicus)", "experiment": "Electrophysiological effect on rat alpha-1-beta-2-gamma-2 GABA-A receptor subunits expressed in xenopus laevis oocytes at 1 uM", "format": "functional, cell-based", "conditions": "Oocyte", "method_in_brief": "(§1)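 Oocytes express rat α1β2γ2 GABAA receptors. The control response uses 2 μM GABA. Steroid is co-applied at 0.1, 1 or 10 μM. The value is the ratio of current with steroid to current without it. N = 3–6 (12 for one reference steroid), mean ± SEM. These are not full concentration-response curves.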"}, "[3]": {"target": "T1, GABA-A receptor; alpha-1/beta-2/gamma-2 (Rattus norvegicus)", "experiment": "Electrophysiological effect on rat alpha-1-beta-2-gamma-2 GABA-A receptor subunits expressed in xenopus laevis oocytes at 0.1 uM", "format": "functional, cell-based", "conditions": "Oocyte", "method_in_brief": "as §1"}, "[4]": {"target": "GABA-A receptor; anion channel", "experiment": "Displacement of […]-tert-butylbicyclophosphorothionate (TBPS) from Gamma-aminobutyric acid A (GABA-A) receptor of rat brain membranes", "format": "cell membranes, Membrane", "method_in_brief": "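Noncompetitive displacement of [35S]TBPS from the picrotoxin site in rat brain membranes. Full concentration-response curves were fitted for IC50. Data come from duplicate experiments, each run in triplicate, with mean ± SEM reported. Hill coefficients are given.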"}, "[5]": {"target": "T1, GABA-A receptor; alpha-1/beta-2/gamma-2 (Rattus norvegicus)", "experiment": "Electrophysiological effect on rat alpha-1-beta-2-gamma-2 GABA-A receptor subunits expressed in xenopus laevis oocytes at 10 uM", "format": "functional, cell-based", "conditions": "Oocyte", "method_in_brief": "as §1"}}}
{"compound": "C[C@]12CCC3C(CC[C@@H]4C[C@H](O)CC[C@]34C)C1CCCN2C(=O)CO", "note": "(some centres undefined)", "values": [{"measurement": "Activity", "setting": "[1]", "value": 0.1}, {"measurement": "Activity", "setting": "[2]", "value": 1.57}, {"measurement": "Activity", "setting": "[3]", "value": 1.36}, {"measurement": "IC50", "setting": "[4]", "value": 930, "unit": "nM"}, {"measurement": "Activity", "setting": "[5]", "value": 3.87}]}
{"compound": "CC(=O)N1CCCC2C3CC[C@H]4C[C@H](O)CC[C@]4(C)C3CC[C@@]21C", "note": "(some centres undefined)", "values": [{"measurement": "Activity", "setting": "[1]", "value": 0.05}, {"measurement": "Activity", "setting": "[2]", "value": 1.66}, {"measurement": "Activity", "setting": "[3]", "value": 1.21}, {"measurement": "IC50", "setting": "[4]", "value": 200, "unit": "nM"}, {"measurement": "Activity", "setting": "[5]", "value": 3.74}]}
{"compound": "C[C@@]1(O)CC[C@]2(C)C3CC[C@@]4(C)C(CCCN4C(=O)CO)C3CC[C@H]2C1", "note": "(some centres undefined)", "values": [{"measurement": "Activity", "setting": "[1]", "value": 0.2}, {"measurement": "Activity", "setting": "[2]", "value": 1.22}, {"measurement": "Activity", "setting": "[3]", "value": 1}, {"measurement": "IC50", "setting": "[4]", "value": 550, "unit": "nM"}, {"measurement": "Activity", "setting": "[5]", "value": 6.5}]}
{"compound": "CC(=O)[C@H]1CC[C@H]2[C@@H]3CC[C@@H]4C[C@H](O)CC[C@]4(C)[C@H]3CC[C@]12C", "note": "[ELTANOLONE]", "values": [{"measurement": "Activity", "setting": "[1]", "value": 0.01}, {"measurement": "Activity", "setting": "[2]", "value": 1.92}, {"measurement": "Activity", "setting": "[3]", "value": 0.97}, {"measurement": "IC50", "setting": "[4]", "value": 71, "unit": "nM"}, {"measurement": "Activity", "setting": "[5]", "value": 4.3}]}
{"compound": "C[C@]12CCC3C(CC[C@H]4C[C@H](O)CC[C@]34C)C1CCCN2C(=O)CO", "note": "(some centres undefined)", "values": [{"measurement": "Activity", "setting": "[1]", "value": 0.49}, {"measurement": "Activity", "setting": "[2]", "value": 1.73}, {"measurement": "Activity", "setting": "[3]", "value": 1.17}, {"measurement": "IC50", "setting": "[4]", "value": 45, "unit": "nM"}, {"measurement": "Activity", "setting": "[5]", "value": 8.09}]}
{"compound": "CC(=O)N1CCCC2C3CC[C@@H]4C[C@H](O)CC[C@]4(C)C3CC[C@@]21C", "note": "(some centres undefined)", "values": [{"measurement": "Activity", "setting": "[1]", "value": 0.01}, {"measurement": "Activity", "setting": "[2]", "value": 1.04}, {"measurement": "Activity", "setting": "[3]", "value": 1.37}, {"measurement": "Activity", "setting": "[5]", "value": 1.18}]}
{"compound": "C[C@]12CC[C@@H](O)C[C@@H]1CC[C@@H]1[C@@H]2CC[C@]2(C)[C@@H](C(=O)CO)CC[C@@H]12", "values": [{"measurement": "Activity", "setting": "[1]", "value": 1.67}, {"measurement": "Activity", "setting": "[2]", "value": 4.55}, {"measurement": "Activity", "setting": "[3]", "value": 1.3}, {"measurement": "IC50", "setting": "[4]", "value": 39, "unit": "nM"}, {"measurement": "Activity", "setting": "[5]", "value": 11.8}]}
{"compound": "CC(=O)N1CCCC2C3CC[C@H]4C[C@](C)(O)CC[C@]4(C)C3CC[C@@]21C", "note": "(some centres undefined)", "values": [{"measurement": "Activity", "setting": "[1]", "value": 0.05}, {"measurement": "Activity", "setting": "[2]", "value": 1.04}, {"measurement": "Activity", "setting": "[3]", "value": 0.96}, {"measurement": "IC50", "setting": "[4]", "value": 2610, "unit": "nM"}, {"measurement": "Activity", "setting": "[5]", "value": 1.99}]}
{"compound": "CC(=O)[C@H]1CC[C@H]2[C@@H]3CC[C@H]4C[C@H](O)CC[C@]4(C)[C@H]3CC[C@]12C", "note": "[BREXANOLONE]", "values": [{"measurement": "Activity", "setting": "[1]", "value": 0.37}, {"measurement": "Activity", "setting": "[2]", "value": 3.89}, {"measurement": "Activity", "setting": "[3]", "value": 1.26}, {"measurement": "IC50", "setting": "[4]", "value": 74, "unit": "nM"}, {"measurement": "Activity", "setting": "[5]", "value": 9.65}]}
{"compound": "C[C@]12CCC3C(CC[C@H]4C[C@H](O)CC[C@]34C)C1CCCN2C(=O)C(F)(F)F", "note": "(some centres undefined)", "values": [{"measurement": "Activity", "setting": "[1]", "value": 0.5}, {"measurement": "Activity", "setting": "[2]", "value": 1.91}, {"measurement": "Activity", "setting": "[3]", "value": 1.11}, {"measurement": "IC50", "setting": "[4]", "value": 430, "unit": "nM"}, {"measurement": "Activity", "setting": "[5]", "value": 10.1}]}
{"compound": "C[C@]12CC[C@@H](O)C[C@H]1CC[C@@H]1[C@@H]2CC[C@]2(C)[C@@H](C(=O)CO)CC[C@@H]12", "values": [{"measurement": "Activity", "setting": "[1]", "value": 0.19}, {"measurement": "Activity", "setting": "[2]", "value": 2.37}, {"measurement": "Activity", "setting": "[3]", "value": 1.21}, {"measurement": "IC50", "setting": "[4]", "value": 120, "unit": "nM"}, {"measurement": "Activity", "setting": "[5]", "value": 5.43}]}
{"compound": "C[C@]12CCC3C(CC[C@@H]4C[C@H](O)CC[C@]34C)C1CCCN2C(=O)C(F)(F)F", "note": "(some centres undefined)", "values": [{"measurement": "Activity", "setting": "[1]", "value": 0.02}, {"measurement": "Activity", "setting": "[2]", "value": 0.96}, {"measurement": "Activity", "setting": "[3]", "value": 0.98}, {"measurement": "IC50", "setting": "[4]", "value": 6220, "unit": "nM"}, {"measurement": "Activity", "setting": "[5]", "value": 1.12}]}
